# HIV Env fusion = inhibitors of HIV Env-mediated cell fusion. HeLa-JRFL Env/CEM21 cell fusion, luciferase. 360,000 tested, 1.1% active. inhibition, % at 12.3 µM;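 active = mean replicate inhibition score of at least 50 and every replicate individually at or above 50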;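 note: 0% = plate neutral controls and 100% = maraviroc near 300 nM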
# FN deposition inh = fibronectin deposition inhibition; AH1F fibroblasts, Alexa488-fibronectin deposition fluorescence, overnight; inhibition, % at 12.6 µM; 350,000 tested, 0.086% active; AID 743247;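 active = mean inhibition across replicates of 30% or more, regardless of how many single replicates reach that level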;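 note: positive control wells lacked labelled fibronectin entirely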
#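 material = AH1F fibroblast monolayer depositing Alexa488-labelled fibronectin into matrix | amount = 10000 AH1F cells/well | buffer or medium = DMEM plus 2% serum, read in PBS | incubation = 1 h cell adhesion before compound, then overnight fibronectin incubation | detection = fluorescence at 485 nm excitation, 525 nm emission | evaluation = percent inhibition as loss of matrix-bound fibronectin fluorescence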
# PAX8 inh HTS = lowers PAX8-driven luciferase in RMG-I cells; RMG-I TPO-luciferase reporter, SteadyGlo, 24 h; inhibition, % at 12.6 µM; 360,000 tested, 1.2% active; AID 652154;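 active = mean replicate inhibition at least 60% with every replicate also reaching 60%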;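 note: luciferase light reporting Pax8 driven TPO promoter activity; plate controls were median of neutral control wells for no effect and mitoxantrone controls for full effect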
# F508del corr = CFTR F508del correction in bronchial cells | CFBE cells, YFP halide quenching; stimulated with forskolin plus potentiator P3; % fluorescence drop versus neutral controls | activity (quench increase), % at 7.58 µM | 350,000 tested, 0.36% active | AID 720511;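 active = mean added fluorescence quench of at least 8% versus neutral control, with both replicates also reaching 8%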;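 note: cells transiently co-express mutant CFTR-F508del with the halide-sensitive YFP; corrector assay measuring rescue of mutant channel to the surface after 24 h compound exposure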
# EWS-Fli inh = blocks EWS/Fli oncoprotein-driven transcription | inhibition, % at 12.6 µM | 350,000 tested, 0.67% active | AID 651661 | A673 NR0B1-luciferase reporter, viability-normalised;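 active = mean inhibition of at least 50% after viability correction, with every replicate also passing that limit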;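 note: firefly luciferase signal divided by Alamar Blue viability fluorescence both relative to DMSO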
# PGC1a acetyl inh = lowers PGC1a acetylation signal in U2OS cells; AlphaScreen anti-acetyl-lysine; with virally co-expressed GCN5 acetyltransferase; inhibition, % at 15.6 µM; 350,000 tested, 0.17% active;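 active = every replicate shows inhibition of at least 40%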;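 note: 0% = neutral control wells and 100% = positive control wells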
# Active calls of the source: *; ? = inconclusive; . = no result given; ! = not confirmed by another sample; [ ] = another dose, or the depositor's remark. Shown are actives, neighbours in structure and some others; about 2.3% of the full set was active somewhere.
SMILES,HIV Env fusion,FN deposition inh,PAX8 inh HTS,F508del corr,EWS-Fli inh,PGC1a acetyl inh
COCCn1c(=S)[nH]c2cc(C(=O)N3CCc4ccccc43)ccc2c1=O,80.0*,.,.,.,.,5.0
CCOC(=O)C1=C(CC)Nc2ccccc2N=C1NC(=O)Nc1ccc(Cl)c(Cl)c1,113.5*,-6.5,62.1*,.,.,14.1
COc1ccc(S(=O)(=O)N(C)C[C@@H]2Oc3ccc(NC(=O)CCCCCC(=O)Nc4ccccc4N)cc3CC(=O)N([C@@H](C)CO)C[C@H]2C)cc1,8.4[16.7 µM],.,-28.9,0.9,15.7,1.1
COc1ccc([Si](C)(C)[C@H]2[C@H](CCn3cc(CCO)nn3)O[C@@]3(C(=O)N(C)c4c(Br)cc(C)cc43)[C@@H]2C)cc1,29.9[16.7 µM],.,.,3.3,5.9,-24.1
C=C1C(=O)O[C@@H]2[C@H]1CC[C@H](C)[C@]1(O)CCC(=O)[C@@]21C,8.8,3.1,89.5*,-4.1,-9.5,6.6
COc1ccccc1OCC(=O)c1[nH]c(C)c(C(C)=O)c1C,73.9*,.,.,.,.,3.5
N#C[C@H]1[C@@H](c2ccc(C3=CCCCC3)cc2)[C@H](CO)N1C(=O)NC1CCCCC1,0.7[16.7 µM],0.0,8.0,-3.0,-12.5,-9.8
Clc1ccc(-c2c[n+](Cc3ccc(Cl)cc3Cl)c3n2CCCCC3)cc1,20.4,2.2,22.0,?,7.5,-13.9
CC(Oc1ccc(Cl)cc1Cl)C(=O)Nc1ccc2oc(-c3ccncc3)nc2c1 (stereo not drawn),63.6*,8.2,-12.7,.,.,-1.7
CC(C)NC(=O)N(C)C[C@@H]1Oc2ccc(NC(=O)CCCCCC(=O)Nc3ccccc3N)cc2CC(=O)N([C@@H](C)CO)C[C@H]1C,6.8[16.7 µM],.,-5.9,-3.1,0.2,6.1
COc1cccc(S(=O)(=O)N(C)C[C@H]2OCc3ccccc3-c3c(n(C)c4ccccc34)C(=O)N([C@H](C)CO)C[C@H]2C)c1,-150.5[16.7 µM],-11.2,85.8*,1.2,22.6,-5.1
Cc1ccc(C)c(NS(=O)(=O)c2ccc(-c3cnc(C4CC4)o3)cc2)c1,21.2,-19.7,84.8*,-0.8,.,.
Cn1c(SCc2nc(-c3ccccc3)no2)nnc1-c1cccs1,-85.7,-4.3,-11.8,.,.,.
C[C@@H]1CCCCO[C@@H](CN(C)CC2CCCCC2)[C@@H](C)CN([C@H](C)CO)C(=O)c2cc(NC(=O)Nc3ccc(C(F)(F)F)cc3)ccc2O1,-0.9[16.7 µM],9.3,-20.7,2.9,-11.3,8.6
COc1ccc2nc(Nc3nc(CSc4nc5ccccc5[nH]4)cc(=O)[nH]3)nc(C)c2c1,85.8*,-9.9,28.7,.,.,-3.7
C[C@H](CO)N1C[C@H](C)[C@@H](CN(C)Cc2ccccc2F)Oc2ncc(Br)cc2C1=O,1.2,4.9,-15.7,5.6,3.5,63.8*!
COc1ccc(NC(=O)Nc2ccc3c(c2)CC(=O)N([C@H](C)CO)C[C@H](C)[C@@H](CN(C)Cc2ccc(C(F)(F)F)cc2)O3)cc1,5.1[16.7 µM],.,66.7*,1.0,14.3,-18.4
CC(=O)N[C@H]1C=C[C@H](CC(=O)NCc2ccc(Cl)cc2)O[C@H]1CO,10.1[16.7 µM],.,-5.1,1.9,0.3,-1.2
CCCCNC(=O)CC(C(=O)N1CCc2ccccc21)n1ccnc1 (stereo not drawn),-12.7,.,.,.,.,-0.4
O=C1c2cccc3c([N+](=O)[O-])ccc(c23)C(=O)N1Cc1cccnc1,-35.7,-12.8,33.7,32.8*,38.4,18.4
COc1ccc(NC(=O)c2cc(S(=O)(=O)N3CCOCC3)ccc2C)cc1S(=O)(=O)N1CCOCC1,-2.0,-2.2,.,10.3*,-1.7,-6.3
C[C@H](CO)N1C[C@H](C)[C@@H](CN(C)C(=O)Nc2ccc(F)cc2)OCCCC[C@H](C)Oc2ccc(NC(=O)NC3CCCCC3)cc2C1=O,15.4[16.7 µM],.,15.9,1.0,13.7,-16.6
COc1cc(/C=C/c2cc[n+](C)cc2)ccc1OCC(=O)Nc1ccc(Cl)c(Cl)c1,2.2,-5.2,109.5*,3.4,-4.7,-4.8
O=C(C[n+]1cccc2ccccc21)c1ccc(NC(=O)c2ccccc2)cc1,-13.0,8.6,32.1,-4.1,5.7,.
C[C@@H]1CCCCO[C@@H](CN(C)CC2CCCCC2)[C@H](C)CN([C@@H](C)CO)C(=O)c2cc(NC(=O)Nc3ccc(C(F)(F)F)cc3)ccc2O1,21.3[16.7 µM],-11.9,17.2,-0.2,76.2*,6.7
SMILES,HIV Env fusion,FN deposition inh,PAX8 inh HTS,F508del corr,EWS-Fli inh,PGC1a acetyl inh
O=C(Nc1ccccc1F)N1CCCCN2[C@H](CO)[C@@H](c3ccc(C#Cc4ccccc4)cc3)[C@H]2C1,.,.,66.1*,-3.5,.,-41.9
CS(=O)(=O)N1[C@@H]2Cn3c(ccc(C4=CCCCC4)c3=O)[C@H]1[C@@H](C(=O)N1CCCCC1)[C@@H]2CO,.,.,.,-1.1,-0.2,.
C[C@@H]1CN([C@@H](C)CO)C(=O)Cc2cc(NS(=O)(=O)c3ccc(Cl)cc3)ccc2O[C@H]1CN(C)Cc1ccc(Oc2ccccc2)cc1,?,10.5,106.0*,-0.7,-23.1,-7.3
COc1ccccc1-c1nnc2sc(C3CCCCC3)nn12,12.7,-3.8,.,.,.,23.9
Cc1ccc(-c2cnc3c(c2)C(=O)N([C@@H](C)CO)C[C@H](C)[C@H](CN(C)Cc2ccccc2C(=O)O)O3)cc1,-3.2[16.7 µM],.,.,1.6,-8.7,4.3
COc1cccc(S(=O)(=O)N(C)C[C@@H]2OCc3ccccc3-c3c(n(C)c4ccccc34)C(=O)N([C@@H](C)CO)C[C@H]2C)c1,-13.0[16.7 µM],6.2,8.0,-1.9,13.9,-6.3
Cc1cc(C(=O)c2ccccc2)cc(C)c1O,-31.1,1.5,-1.0,10.7*,-4.2,.
CO[C@@H]1CN(C)C(=O)c2ccc(NC(=O)C3CCC3)cc2OC[C@@H](C)N(C(=O)NC(C)C)C[C@H]1C,29.5[16.7 µM],4.4,.,-0.5,1.9,-0.5
CC[C@]12c3[nH]c4ccccc4c3CCN1C(=O)C(CC(=O)NC(C)(C)C)C[C@@H]2C(=O)N1CCN(C(=O)C2CC2)CC1 (stereo partly drawn),.,12.3,-21.3,-0.6,-7.6,1.9
CCCNC(=O)C[C@@H]1C[C@H]2c3cc(NC(=O)Cc4ccncc4)ccc3O[C@H]2[C@@H](CO)O1,93.3*[16.7 µM],-12.7,-11.6,0.5,-2.0,4.6
CCOc1ccc(Br)cc1C1=CC(=O)C[C@H](c2ccc(OC)cc2)C1,37.3,9.9,30.8,-0.8,57.4*,.
O=C(Nc1ccccc1)N[C@@H]1CC[C@H](CCn2cc(-c3ccccc3F)nn2)O[C@H]1CO,.,.,.,0.4,-7.6,-5.9
COc1ccc(NC(=O)Nc2ccc3c(c2)C(=O)N([C@H](C)CO)C[C@H](C)[C@H](CN(C)S(=O)(=O)c2ccc(C)cc2)O3)cc1,86.7*[16.7 µM],.,6.9,1.1,13.8,0.9
C[C@H]1CN([C@@H](C)CO)C(=O)c2cc(C#Cc3cccnc3)cnc2O[C@@H]1CN(C)Cc1ccncc1,4.6[16.7 µM],2.4,-18.5,3.4,8.3,13.9
COc1ccc2c3c(n(C)c2c1)[C@H](CO)N(Cc1nccs1)CC31CCN(C(C)=O)CC1,.,.,.,-0.7,-5.1,-8.8
CC1CCCN(C(=O)Cc2ccc(F)cc2)C1 (stereo not drawn),-36.1,3.5,-1.9,.,.,75.3*
O=C(C[C@@H]1C[C@@H]2c3cc(NC(=O)C4CCOCC4)ccc3O[C@@H]2[C@@H](CO)O1)NCc1ccc(Oc2ccccc2)cc1,-8.0[16.7 µM],.,27.6,0.0,35.3,-0.9
O=[N+]([O-])c1ccc(N2CCC(=NOCc3ccc(Cl)cc3)CC2)cc1,74.6*,-3.4,.,.,.,.
COc1cc(C2CC(c3cccs3)=NN2C(=O)CCl)ccc1OC(F)F (stereo not drawn),18.7,-12.6,-31.9,-2.2,60.8*,.
